Experimental data taken from ChEMBL document CHEMBL3227917, “Structure-activity relationships of dimeric Catharanthus alkaloids. 2. Experimental antitumor activities of N-substituted deacetylvinblastine amide (vindesine) sulfates” (J Med Chem, 1979).

Tests used:
[1] = Antitumor activity against mouse Gardner lymphosarcoma allografted in C3H mouse assessed as tumor growth inhibition at 0.05 mg/kg, ip administered daily for 8 to 10 days; type: functional; conditions: route intraperitoneal, read-out: TGI
Summary of the method: (§1)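 Gardner lymphosarcoma in C3H mice; sulfate salts unless noted, given ip daily for 8–10 days, treatment starting 8 days after tumor implantation. Tumor growth inhibition scored as –, 0–25%; +, 26–50%; ++, 51–75%; +++, 76–100%; T, lethal to ≥5 of 10 animals per group. Average of one or more tests.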

[2] = Antitumor activity against mouse P1534 cells allografted in DBA2 mouse assessed as tumor growth inhibition at 0.25 mg/kg, ip administered daily for 8 to 10 days; type: functional; conditions: route intraperitoneal, read-out: TGI
Summary of the method: (§2)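 P1534(J) leukemia implanted sc in DBA2 mice; sulfate salts dosed ip daily for 8–10 days. Growth inhibition scored –, 0–25%; +, 26–50%; ++, 51–75%; +++, 76–100%; T, lethal to ≥5 of 10 animals per group. Average of one or more tests.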

[3] = Antitumor activity against mouse Gardner lymphosarcoma allografted in C3H mouse assessed as tumor growth inhibition at 0.40 mg/kg, ip administered daily for 8 to 10 days; type: functional; conditions: route intraperitoneal, read-out: TGI; summary of the method: as §1
CHO [4] = assay: Mitotic arrest in CHO cells assessed as increase in cell accumulation at 0.002 ug/ml; type: functional, Cricetulus griseus
Summary of the method: (§3)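 Chinese hamster ovary cells in tissue culture, scored for mitotic arrest as increase in cells in mitotic arrest over control: +++, 40–50%; ++, 15–40%; +, 10–15%; ±, 7–10%; –, 3–7%. Cytotoxicity noted separately.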

[5] = Antitumor activity against mouse Gardner lymphosarcoma allografted in C3H mouse assessed as tumor growth inhibition at 0.30 mg/kg, ip administered daily for 8 to 10 days; type: functional; conditions: route intraperitoneal, read-out: TGI; summary of the method: as §1
CHO [6] = assay: Mitotic arrest in CHO cells assessed as increase in cell accumulation at 0.02 ug/ml; type: functional, Cricetulus griseus; summary of the method: as §3
[7] = Antitumor activity against mouse Ridgway osteogenic sarcoma allografted in AKR mouse assessed as tumor growth inhibition at 0.10 mg/kg, ip administered daily for 8 to 10 days compound treatment commenced 8 days after tumor implantation; type: functional; conditions: route intraperitoneal, read-out: TGI
[8] = Antitumor activity against mouse Ridgway osteogenic sarcoma allografted in AKR mouse assessed as tumor growth inhibition at 0.20 mg/kg, ip administered daily for 8 to 10 days compound treatment commenced 8 days after tumor implantation; type: functional; conditions: route intraperitoneal, read-out: TGI
Mus musculus [9] = assay: Toxicity in C3H mouse allografted with mouse Gardner lymphosarcoma assessed as lethality at 0.5 mg/kg, ip administered daily for 8 to 10 days; type: organism-based; parameters: dose 0.5 mg/kg, route intraperitoneal; conditions: in vivo
Summary of the method: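 Tumor-bearing mice given sulfate salts ip daily for 8–10 days; values are the average of one or more tests. Toxic means lethal to ≥5 of 10 animals per group.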

[10] = Antitumor activity against mouse Gardner lymphosarcoma allografted in C3H mouse assessed as tumor growth inhibition at 0.20 mg/kg, ip administered daily for 8 to 10 days; type: functional; conditions: route intraperitoneal, read-out: TGI; summary of the method: as §1
[11] = Antitumor activity against mouse Ridgway osteogenic sarcoma allografted in AKR mouse assessed as tumor growth inhibition at 0.30 mg/kg, ip administered daily for 8 to 10 days compound treatment commenced 8 days after tumor implantation; type: functional; conditions: route intraperitoneal, read-out: TGI
[12] = Antitumor activity against mouse Ridgway osteogenic sarcoma allografted in AKR mouse assessed as tumor growth inhibition at 0.05 mg/kg, ip administered daily for 8 to 10 days compound treatment commenced 8 days after tumor implantation; type: functional; conditions: route intraperitoneal, read-out: TGI
Mus musculus [13] = assay: Toxicity in mouse assessed as body weight at 0.5 mg/kg, ip administered twice per week for 4 weeks, then three doses per week for 3 weeks and finally six doses per week for 2 weeks measured at week 9 (reference value: 18.5 +/- 0.5 gms); conditions: in vivo
[14] = Antitumor activity against mouse Gardner lymphosarcoma allografted in C3H mouse assessed as tumor growth inhibition at 0.10 mg/kg, ip administered daily for 8 to 10 days; type: functional; conditions: route intraperitoneal, read-out: TGI; summary of the method: as §1
[15] = Antitumor activity against mouse Ridgway osteogenic sarcoma allografted in AKR mouse assessed as tumor growth inhibition at 0.40 mg/kg, ip administered daily for 8 to 10 days compound treatment commenced 8 days after tumor implantation; type: functional; conditions: route intraperitoneal, read-out: TGI
CHO [16] = assay: Mitotic arrest in CHO cells assessed as increase in cell accumulation at 2 ug/ml; type: functional, Cricetulus griseus; summary of the method: as §3
CHO [17] = assay: Mitotic arrest in CHO cells assessed as increase in cell accumulation at 0.2 ug/ml; type: functional, Cricetulus griseus; summary of the method: as §3
[18] = Antitumor activity against mouse P1534 cells allografted in DBA2 mouse assessed as tumor growth inhibition at 0.20 mg/kg, ip administered daily for 8 to 10 days; type: functional; conditions: route intraperitoneal, read-out: TGI; summary of the method: as §2
P388/VCR [19] = assay: Antitumor activity against mouse P388/VCR cells allografted in B6D2F1 mouse assessed as increase in host lifespan at 0.60 mg/kg, ip administered on days 1, 5 and 9; type: functional; conditions: dose 0.6 mg/kg; route intraperitoneal
Summary of the method: (§4)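 P388/VCR leukemia in groups of 10 B6D2F1 mice, run at Lilly using the cell strain received from NCI. Sulfate salts given ip on days 1, 5 and 9. Read-out is percent increase in lifespan.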

P388/S [20] = assay: Antitumor activity against mouse P388/S cells allografted in CD2F1 mouse assessed as increase in host lifespan at 1.00 mg/kg, ip administered on days 1, 5 and 9; type: functional; conditions: route intraperitoneal
Summary of the method: (§5)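 Groups of eight male CD2F1 mice bearing P388 leukemia, run at NCI. Sulfate salts given ip on days 1, 5 and 9. Read-out is percent increase in lifespan.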

P388/VCR [21] = assay: Antitumor activity against mouse P388/VCR cells allografted in CD2F1 mouse assessed as increase in host lifespan at 0.60 mg/kg, ip administered on days 1, 5 and 9; type: functional; conditions: dose 0.6 mg/kg; route intraperitoneal; summary of the method: as §5
Mus musculus [22] = assay: Toxicity in CD2F1 mouse allografted with mouse P388/VCR cells at 1.67 mg/kg, ip administered on days 1, 5 and 9; type: organism-based; parameters: dose 1.67 mg/kg, route intraperitoneal; conditions: in vivo
P388/S [23] = assay: Antitumor activity against mouse P388/S cells allografted in CD2F1 mouse assessed as increase in host lifespan at 0.36 mg/kg, ip administered on days 1, 5 and 9; type: functional; conditions: route intraperitoneal; summary of the method: as §5
P388/VCR [24] = assay: Antitumor activity against mouse P388/VCR cells allografted in CD2F1 mouse assessed as increase in host lifespan at 0.36 mg/kg, ip administered on days 1, 5 and 9; type: functional; conditions: route intraperitoneal; summary of the method: as §5
P388/VCR [25] = assay: Antitumor activity against mouse P388/VCR cells allografted in CD2F1 mouse assessed as increase in host lifespan at 1.00 mg/kg, ip administered on days 1, 5 and 9; type: functional; conditions: route intraperitoneal; summary of the method: as §5
P388/S [26] = assay: Antitumor activity against mouse P388/S cells allografted in CD2F1 mouse assessed as increase in host lifespan at 1.67 mg/kg, ip administered on days 1, 5 and 9; type: functional; conditions: route intraperitoneal; summary of the method: as §5
CHO [27] = assay: Cytotoxicity against CHO cells at 0.02 ug/ml; type: cell-based, Cricetulus griseus; conditions: chinese hamster; summary of the method: as §3
P388/S [28] = assay: Antitumor activity against mouse P388/S cells allografted in CD2F1 mouse assessed as increase in host lifespan at 0.60 mg/kg, ip administered on days 1, 5 and 9; type: functional; conditions: dose 0.6 mg/kg; route intraperitoneal; summary of the method: as §5
[29] = Antitumor activity against mouse P1534 cells allografted in DBA2 mouse assessed as tumor growth inhibition at 0.10 mg/kg, ip administered daily for 8 to 10 days; type: functional; conditions: route intraperitoneal, read-out: TGI; summary of the method: as §2
[30] = Antitumor activity against mouse P388/VCR/I/63 cells allografted in Dublin-CDF1 mouse assessed as increase in host lifespan at 1.5 mg/kg, ip administered on days 1, 5 and 9; type: functional; conditions: route intraperitoneal
[31] = Toxicity in iv dosed mouse assessed as lethality; type: organism-based; conditions: in vivo
P388/VCR [32] = assay: Antitumor activity against mouse P388/VCR cells allografted in B6D2F1 mouse assessed as increase in host lifespan at 0.90 mg/kg, ip administered on days 1, 5 and 9; type: functional; conditions: dose 0.9 mg/kg; route intraperitoneal; summary of the method: as §4
[33] = Antitumor activity against mouse P388/VCR/I/63 cells allografted in Dublin-CDF1 mouse assessed as day of host death at 1.5 mg/kg, ip administered on days 1, 5 and 9 (reference value: 10 days); type: functional; conditions: route intraperitoneal
P388/VCR [34] = assay: Antitumor activity against mouse P388/VCR cells allografted in B6D2F1 mouse assessed as increase in host lifespan at 1.20 mg/kg, ip administered on days 1, 5 and 9; type: functional; conditions: dose 1.2 mg/kg; route intraperitoneal; summary of the method: as §4

## CC[C@]1(O)C[C@H]2CN(CCc3c([nH]c4ccccc34)[C@@](C(=O)OC)(c3cc4c(cc3OC)N(C)[C@H]3[C@@](O)(C(=O)NC)[C@H](O)[C@]5(CC)C=CCN6CC[C@]43[C@@H]65)C2)C1.O=S(=O)(O)O
[1]
  inhibition in vivo at 0.05 mg/kg: 0%
[2]
  inhibition in vivo at 0.25 mg/kg: 76%
[3]
  inhibition in vivo at 0.4 mg/kg: 76%
CHO [4]
  Activity: 3%
[5]
  inhibition in vivo at 0.3 mg/kg: 76%
CHO [6]
  Activity: 15%
[7]
  inhibition in vivo at 0.1 mg/kg: 0%
[8]
  inhibition in vivo at 0.2 mg/kg: 51%
Mus musculus [9]
  Activity: Toxic
[10]
  inhibition in vivo at 0.2 mg/kg: 76%
[11]
  inhibition in vivo at 0.3 mg/kg: 76%
[12]
  inhibition in vivo at 0.05 mg/kg: 0%
Mus musculus [13]
  Activity: 24.6 g
[14]
  inhibition in vivo at 0.1 mg/kg: 0%
[15]
  inhibition in vivo at 0.4 mg/kg: 76%

## CC[C@]1(O)C[C@@H]2C[C@](C(=O)OC)(c3cc4c(cc3OC)N(C)[C@H]3[C@@](O)(C(N)=O)[C@H](O)[C@]5(CC)C=CCN6CC[C@]43[C@@H]65)c3[nH]c4ccccc4c3CC[N+]([O-])(C2)C1
CHO [16]
  Activity: 15%
CHO [17]
  Activity: 7%

## CC[C@]1(O)C[C@H]2CN(CCc3c([nH]c4ccccc34)[C@@](C(=O)OC)(c3cc4c(cc3OC)N(C=O)[C@H]3[C@@](O)(C(=O)OC)[C@H](OC(C)=O)[C@]5(CC)C=CCN6CC[C@]43[C@@H]65)C2)C1.O=S(=O)(O)O [VINCRISTINE SULFATE]
[18]
  inhibition in vivo at 0.2 mg/kg: 76%
P388/VCR [19]
  Activity: 5%
[2]
  inhibition in vivo at 0.25 mg/kg: 76%
P388/S [20]
  Activity: 138%
P388/VCR [21]
  Activity: 0%
CHO [4]
  Activity: 10%
Mus musculus [22]
  Activity: Toxic
CHO [6]
  Activity: 40%
P388/S [23]
  Activity: 83%
P388/VCR [24]
  Activity: 0%
P388/VCR [25]
  Activity: 0%
P388/S [26]
  Activity: 96%
CHO [27]
  Activity: Toxic
P388/S [28]
  Activity: 83%
[29]
  inhibition in vivo at 0.1 mg/kg: 51%
[30]
  Activity: 50%
[31]
  LD50: 2.1 mg/kg
P388/VCR [32]
  Activity: 0%
[33]
  Activity: 15 days
P388/VCR [34]
  Activity: 0%
